Measurements published in ChEMBL document CHEMBL5724801, “EUbOPEN Chemogenomics Library - Multiplex” (2024).
Where “and” joins values, the source holds several entries; their conditions need not be identical. Identical values can stand only once.

Test system: U2OS
Assay: Multiplex assay against U2OS
Format: toxicity, cell-based
Details: human
Procedure, shortened: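 Cells stained live at seeding with Hoechst33342, BioTracker Green Microtubule Cytoskeleton Dye, MitoTracker Red and Annexin V Alexa Fluor 680 were imaged on a CQ1 microscope at 37°C and 5% CO2 after compound addition. Their classification by CellPathfinder machine-learning gating ran from Hoechst high-intensity objects versus normal cells, to healthy, pyknosed or fragmented nuclei among normal cells, to mitotic or apoptotic among pyknosed cells. Tubulin, mitochondrial-mass and membrane-permeability phenotypes are per cents of healthy-nucleus cells.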

[1] = 12 h, 1 µM, compound concentration 1 uM
[2] = 12 h, 10 µM, compound concentration 10 uM
[3] = 24 h, 1 µM, compound concentration 1 uM
[4] = 24 h, 10 µM, compound concentration 10 uM
[5] = 48 h, 1 µM, compound concentration 1 uM
[6] = 48 h, 10 µM, compound concentration 10 uM

Compound: FC(F)(F)c1ccccc1-c1cc(C(F)(F)F)c2[nH]c(C3=NOC4(CCCCC4)C3)nc2c1
- Population Apoptotic (%) [1]: 48.57% and 27.27%
- Population Fragmented Nuclei (%) [1]: 2.24% and 1.95%
- Population Healthy Nuclei (%) [1]: 87.96% and 83.77%
- Population Hoechst High Intensity Objects (%) [1]: 0%
- Population Membrane Permeable-Phenotype (%) [1]: 1.91% and 5.43%
- Population Mitochondria Different-Phenotype (%) [1]: 0.32% and 6.98%
- Population Mitotic Cells (%) [1]: 51.43% and 72.73%
- Population Normal (%) [1]: 100%
- Population Pyknosed Nuclei (%) [1]: 9.8% and 14.29%
- Population Tubulin-Different-Phenotype (%) [1]: 0.96% and 0%
- Total Cell Count [1]: 357 and 154
- Population Apoptotic (%) [2]: 51.92% and 25%
- Population Fragmented Nuclei (%) [2]: 1.81% and 6.56%
- Population Healthy Nuclei (%) [2]: 82.53% and 69.4%
- Population Hoechst High Intensity Objects (%) [2]: 0%
- Population Membrane Permeable-Phenotype (%) [2]: 18.61% and 23.62%
- Population Mitotic Cells (%) [2]: 48.08% and 75%
- Population Normal (%) [2]: 100%
- Population Pyknosed Nuclei (%) [2]: 15.66% and 24.04%
- Population Tubulin-Different-Phenotype (%) [2]: 21.17% and 11.81%
- Total Cell Count [2]: 332 and 183
- Population Apoptotic (%) [3]: 53.33% and 54.17%
- Population Fragmented Nuclei (%) [3]: 0.65% and 0%
- Population Healthy Nuclei (%) [3]: 89.61% and 86.59%
- Population Hoechst High Intensity Objects (%) [3]: 0%
- Population Membrane Permeable-Phenotype (%) [3]: 1.69% and 5.16%
- Population Mitochondria Different-Phenotype (%) [3]: 0.24% and 8.39%
- Population Mitotic Cells (%) [3]: 46.67% and 45.83%
- Population Normal (%) [3]: 100%
- Population Pyknosed Nuclei (%) [3]: 9.74% and 13.41%
- Population Tubulin-Different-Phenotype (%) [3]: 1.93% and 0.65%
- Total Cell Count [3]: 462 and 179
- Population Apoptotic (%) [4]: 41.86% and 43.75%
- Population Fragmented Nuclei (%) [4]: 2.02% and 5.56%
- Population Healthy Nuclei (%) [4]: 76.26% and 70.2%
- Population Hoechst High Intensity Objects (%) [4]: 0%
- Population Mitotic Cells (%) [4]: 58.14% and 56.25%
- Population Normal (%) [4]: 100%
- Population Pyknosed Nuclei (%) [4]: 21.72% and 24.24%
- Population Tubulin-Different-Phenotype (%) [4]: 24.17% and 12.95%
- Total Cell Count [4]: 396 and 198
- Population Apoptotic (%) [5]: 45.78% and 50%
- Population Fragmented Nuclei (%) [5]: 2.67% and 2.11%
- Population Healthy Nuclei (%) [5]: 87.27% and 85.96%
- Population Hoechst High Intensity Objects (%) [5]: 0.12% and 0%
- Population Membrane Permeable-Phenotype (%) [5]: 0.69% and 1.63%
- Population Mitochondria Different-Phenotype (%) [5]: 0.28% and 8.16%
- Population Mitotic Cells (%) [5]: 54.22% and 50%
- Population Normal (%) [5]: 99.88% and 100%
- Population Pyknosed Nuclei (%) [5]: 10.06% and 11.93%
- Population Tubulin-Different-Phenotype (%) [5]: 1.53% and 0.82%
- Total Cell Count [5]: 826 and 285
- Population Apoptotic (%) [6]: 40.68% and 58.46%
- Population Fragmented Nuclei (%) [6]: 3.58% and 4.76%
- Population Healthy Nuclei (%) [6]: 78.04% and 69.44%
- Population Hoechst High Intensity Objects (%) [6]: 0%
- Population Mitotic Cells (%) [6]: 59.32% and 41.54%
- Population Normal (%) [6]: 100%
- Population Pyknosed Nuclei (%) [6]: 18.38% and 25.79%
- Population Tubulin-Different-Phenotype (%) [6]: 19.56% and 20.57%
- Total Cell Count [6]: 642 and 252

Compound: O=C1[C@H](Cc2ccc(O)cc2)N2C(=O)CCN(C(=O)NCc3ccccc3)[C@H]2CN1Cc1cccc2ccccc12
- Population Apoptotic (%) [1]: 91% and 84%
- Population Fragmented Nuclei (%) [1]: 13% and 21%
- Population Healthy Nuclei (%) [1]: 74% and 66%
- Population Hoechst High Intensity Objects (%) [1]: 4% and 0%
- Population Membrane Permeable-Phenotype (%) [1]: 4% and 5%
- Population Mitochondria Different-Phenotype (%) [1]: 1% and 8%
- Population Mitotic Cells (%) [1]: 8% and 15%
- Population Normal (%) [1]: 96% and 99%
- Population Pyknosed Nuclei (%) [1]: 12% and 11%
- Population Tubulin-Different-Phenotype (%) [1]: 1% and 4%
- Total Cell Count [1]: 200 and 113
- Population Apoptotic (%) [2]: 60% and 72%
- Population Fragmented Nuclei (%) [2]: 32% and 19%
- Population Healthy Nuclei (%) [2]: 50% and 67%
- Population Hoechst High Intensity Objects (%) [2]: 3% and 6%
- Population Membrane Permeable-Phenotype (%) [2]: 55% and 38%
- Population Mitochondria Different-Phenotype (%) [2]: 35% and 47%
- Population Mitotic Cells (%) [2]: 40% and 27%
- Population Normal (%) [2]: 96% and 93%
- Population Pyknosed Nuclei (%) [2]: 17% and 13%
- Population Tubulin-Different-Phenotype (%) [2]: 55% and 43%
- Total Cell Count [2]: 207 and 88
- Population Apoptotic (%) [3]: 80% and 88%
- Population Fragmented Nuclei (%) [3]: 13% and 14%
- Population Healthy Nuclei (%) [3]: 73% and 71%
- Population Hoechst High Intensity Objects (%) [3]: 2% and 1%
- Population Membrane Permeable-Phenotype (%) [3]: 4% and 7%
- Population Mitochondria Different-Phenotype (%) [3]: 1% and 5%
- Population Mitotic Cells (%) [3]: 19% and 11%
- Population Normal (%) [3]: 97% and 98%
- Population Pyknosed Nuclei (%) [3]: 13% and 14%
- Population Tubulin-Different-Phenotype (%) [3]: 2% and 4%
- Total Cell Count [3]: 242 and 127
- Population Apoptotic (%) [4]: 65% and 85%
- Population Fragmented Nuclei (%) [4]: 34% and 29%
- Population Healthy Nuclei (%) [4]: 42% and 54%
- Population Hoechst High Intensity Objects (%) [4]: 3% and 5%
- Population Membrane Permeable-Phenotype (%) [4]: 25% and 36%
- Population Mitochondria Different-Phenotype (%) [4]: 23% and 38%
- Population Mitotic Cells (%) [4]: 34% and 14%
- Population Normal (%) [4]: 96% and 94%
- Population Pyknosed Nuclei (%) [4]: 22% and 16%
- Population Tubulin-Different-Phenotype (%) [4]: 25% and 42%
- Total Cell Count [4]: 214 and 91
- Population Apoptotic (%) [5]: 81% and 95%
- Population Fragmented Nuclei (%) [5]: 15% and 16%
- Population Healthy Nuclei (%) [5]: 73% and 67%
- Population Hoechst High Intensity Objects (%) [5]: 3% and 5%
- Population Membrane Permeable-Phenotype (%) [5]: 2% and 3%
- Population Mitochondria Different-Phenotype (%) [5]: 2% and 0%
- Population Normal (%) [5]: 96% and 94%
- Population Pyknosed Nuclei (%) [5]: 11% and 15%
- Population Tubulin-Different-Phenotype (%) [5]: 3% and 5%
- Total Cell Count [5]: 326 and 168
- Population Apoptotic (%) [6]: 82% and 81%
- Population Fragmented Nuclei (%) [6]: 37% and 33%
- Population Healthy Nuclei (%) [6]: 43% and 46%
- Population Hoechst High Intensity Objects (%) [6]: 5% and 4%
- Population Membrane Permeable-Phenotype (%) [6]: 28% and 22%
- Population Mitochondria Different-Phenotype (%) [6]: 16% and 20%
- Population Mitotic Cells (%) [6]: 17% and 18%
- Population Normal (%) [6]: 94% and 95%
- Population Pyknosed Nuclei (%) [6]: 19% and 20%
- Population Tubulin-Different-Phenotype (%) [6]: 19% and 18%
- Total Cell Count [6]: 252 and 111

Compound: O=C(NCCO)c1cccc(-c2cc(Nc3ccc(OC(F)(F)F)cc3)ncn2)c1
- Population Apoptotic (%) [1]: 64% and 84%
- Population Fragmented Nuclei (%) [1]: 13% and 15%
- Population Healthy Nuclei (%) [1]: 72% and 73%
- Population Hoechst High Intensity Objects (%) [1]: 1%
- Population Membrane Permeable-Phenotype (%) [1]: 3% and 4%
- Population Mitochondria Different-Phenotype (%) [1]: 3%
- Population Mitotic Cells (%) [1]: 35% and 15%
- Population Normal (%) [1]: 98%
- Population Pyknosed Nuclei (%) [1]: 13% and 10%
- Population Tubulin-Different-Phenotype (%) [1]: 1% and 4%
- Total Cell Count [1]: 213 and 128
- Population Apoptotic (%) [2]: 84% and 100%
- Population Fragmented Nuclei (%) [2]: 21% and 20%
- Population Healthy Nuclei (%) [2]: 66% and 68%
- Population Hoechst High Intensity Objects (%) [2]: 4% and 2%
- Population Membrane Permeable-Phenotype (%) [2]: 9%
- Population Mitochondria Different-Phenotype (%) [2]: 7% and 15%
- Population Mitotic Cells (%) [2]: 15% and 0%
- Population Normal (%) [2]: 95% and 97%
- Population Pyknosed Nuclei (%) [2]: 12%
- Population Tubulin-Different-Phenotype (%) [2]: 6% and 3%
- Population Apoptotic (%) [3]: 70% and 86%
- Population Fragmented Nuclei (%) [3]: 16% and 20%
- Population Healthy Nuclei (%) [3]: 73% and 69%
- Population Hoechst High Intensity Objects (%) [3]: 1%
- Population Membrane Permeable-Phenotype (%) [3]: 3% and 7%
- Population Mitochondria Different-Phenotype (%) [3]: 3% and 5%
- Population Mitotic Cells (%) [3]: 29% and 13%
- Population Normal (%) [3]: 98%
- Population Pyknosed Nuclei (%) [3]: 9%
- Population Tubulin-Different-Phenotype (%) [3]: 2% and 4%
- Total Cell Count [3]: 256 and 156
- Population Apoptotic (%) [4]: 82% and 100%
- Population Fragmented Nuclei (%) [4]: 22% and 15%
- Population Healthy Nuclei (%) [4]: 64% and 78%
- Population Hoechst High Intensity Objects (%) [4]: 4% and 1%
- Population Membrane Permeable-Phenotype (%) [4]: 6% and 12%
- Population Mitochondria Different-Phenotype (%) [4]: 3% and 13%
- Population Mitotic Cells (%) [4]: 17% and 0%
- Population Normal (%) [4]: 95% and 98%
- Population Pyknosed Nuclei (%) [4]: 12% and 5%
- Population Tubulin-Different-Phenotype (%) [4]: 1% and 4%
- Population Apoptotic (%) [5]: 88% and 96%
- Population Fragmented Nuclei (%) [5]: 15% and 20%
- Population Healthy Nuclei (%) [5]: 75% and 65%
- Population Hoechst High Intensity Objects (%) [5]: 2%
- Population Membrane Permeable-Phenotype (%) [5]: 6% and 9%
- Population Mitochondria Different-Phenotype (%) [5]: 3% and 4%
- Population Mitotic Cells (%) [5]: 11% and 3%
- Population Normal (%) [5]: 97%
- Population Pyknosed Nuclei (%) [5]: 8% and 14%
- Population Tubulin-Different-Phenotype (%) [5]: 4% and 6%
- Total Cell Count [5]: 417 and 206
- Population Apoptotic (%) [6]: 92% and 91%
- Population Fragmented Nuclei (%) [6]: 18% and 26%
- Population Healthy Nuclei (%) [6]: 72% and 64%
- Population Hoechst High Intensity Objects (%) [6]: 3% and 2%
- Population Membrane Permeable-Phenotype (%) [6]: 8% and 5%
- Population Mitochondria Different-Phenotype (%) [6]: 3% and 7%
- Population Mitotic Cells (%) [6]: 7% and 8%
- Population Normal (%) [6]: 96% and 97%
- Population Pyknosed Nuclei (%) [6]: 9% and 8%
- Population Tubulin-Different-Phenotype (%) [6]: 6% and 1%
